MC4R antagonist – blocks human MC4R cAMP signaling | P32245 | MC4R-expressing cells, MTII-stimulated cAMP, LANCE TR-FRET | inhibition, % at 6.5 µM | actives 0.48% (n = 360,000);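 active = inhibition above its plate's cutoff, the mean of tested wells on that plate plus 3 SD, cut at about 29% in these data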
Target sequence (P32245 whole entry, looked up): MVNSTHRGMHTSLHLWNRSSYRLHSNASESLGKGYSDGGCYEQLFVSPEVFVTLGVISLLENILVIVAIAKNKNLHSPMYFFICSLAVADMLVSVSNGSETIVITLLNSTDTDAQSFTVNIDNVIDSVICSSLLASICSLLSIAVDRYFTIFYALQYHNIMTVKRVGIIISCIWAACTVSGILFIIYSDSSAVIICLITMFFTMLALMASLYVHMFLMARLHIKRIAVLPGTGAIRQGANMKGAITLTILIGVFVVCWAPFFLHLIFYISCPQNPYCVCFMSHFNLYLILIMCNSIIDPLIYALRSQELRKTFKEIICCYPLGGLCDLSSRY
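Material – human MC4R-expressing U2OS cells · Repeats – no replicates · Detection – TR-FRET with Eu-cAMP and labeled anti-cAMP, 671 nm · Times – compound 30 min, challenge 1 h, detection 1 h · Compound – single nominal compound dose of 6.5 µM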
SMARCA2 activ – activators of SMARCA2 function; MG213 cells, MMTV-luciferase reporter, dexamethasone, overnight; actives 1% (n = 370,000); activation, % at 9.1 µM; in the data active = activation above about 7.8%
F508del corr – CFTR F508del correction in bronchial cells; actives 0.36% (n = 350,000); AID 720511; activity (quench increase), % at 7.58 µM; CFBE cells, YFP halide quenching; stimulated with forskolin plus potentiator P3; % fluorescence drop versus neutral controls;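 active = mean added fluorescence quench of at least 8% versus neutral control, with both replicates also reaching 8%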;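 note: cells transiently co-express mutant CFTR-F508del with the halide-sensitive YFP; corrector assay measuring rescue of mutant channel to the surface after 24 h compound exposure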
MC4R barr agon – activates human MC4R beta-arrestin recruitment. U2OS MC4R beta-arrestin complementation, luminescence; percent of melanotan II response, DMSO zero. P32245. activation, % at 8.9 µM. AID 540308. actives 0.98% (n = 360,000);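 active = activation above a per-plate cutoff, the mean activation of sample wells on that plate plus 3 SD, cut at about 8% in these data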
Large screens that a line does not name were inactive. Shown are actives, neighbours in structure and some others; about 2.1% of the full set was active somewhere.

C[C@@H]1CN([C@H](C)CO)C(=O)c2cc(NC(=O)C3CC3)ccc2O[C@H]1CN(C)Cc1ccccc1	none (no result: MC4R antagonist, SMARCA2 activ, MC4R barr agon)
CCC(=O)N1CCC2(CC1)CN(C(=O)NC1CCCC1)[C@@H](CO)c1c2c2ccc(OC)cc2n1C	none (no result: MC4R antagonist, SMARCA2 activ, MC4R barr agon)
Cc1cccc(C)c1OCC(=O)Nc1cccc(C(=O)O)c1	SMARCA2 activ 7.9
CCC(=O)N1CCC2(CC1)CN[C@@H](CO)c1c2c2ccc(OC)cc2n1C	none (no result: MC4R antagonist, SMARCA2 activ, MC4R barr agon)
O=C(N/N=C/c1ccco1)c1cnccn1	SMARCA2 activ 8.0
Cc1nn(C2CCS(=O)(=O)C2)c2nc(C3CC3)cc(C(=O)Nc3cccc(C#N)c3)c12 (configuration not stated)	F508del corr 8.7
CCOc1ccc2nc(SCC(=O)c3ccc(O)cc3O)sc2c1	MC4R barr agon 8.5
O=C(CNS(=O)(=O)c1ccc2ccccc2c1)OCc1csc(-c2ccccc2)n1	none (no result: F508del corr)
O=C(CN1CCN(S(=O)(=O)c2ccccc2)CC1)Nc1ccccc1Cl	F508del corr 8.5
Cc1cccc(NCC(=O)N/N=C/c2ccc(Br)cc2)c1	MC4R barr agon 8.4
Brc1ccc(-c2nnc3sc(CNCc4ccc5c(c4)OCO5)cn23)cc1	none
Cc1ccc(S(=O)(=O)Nc2ccc3ccccc3c2)cc1	MC4R barr agon 9.4
COc1ccc2oc(C(=O)N3CCN(C(=O)c4ccco4)CC3)c(C)c2c1	F508del corr 14
C=CCn1c(SCC(=O)Nc2ccc(-c3nc4ccc(C)cc4s3)cc2)nnc1-c1ccccc1	MC4R barr agon 38.4 (no result: F508del corr)
COc1ccc(/C=C/C(=O)Nc2cc(C)nn2-c2nc3ccccc3n2Cc2cccc([N+](=O)[O-])c2)cc1	MC4R barr agon 8.6 (no result: F508del corr)
C[C@@H]1CN(Cc2nnnn2CC(=O)NCCCn2cccn2)C[C@H](C)O1	SMARCA2 activ 7.9
CCOc1ccc(NCc2cc3c(C(C)(C)C)nn(-c4ccccc4)c3[nH]c2=O)cc1	MC4R barr agon 11
CCN(C(=O)CSc1nnc(C)n1-c1ccc(C)cc1)c1c(N)n(Cc2ccccc2)c(=O)[nH]c1=O	F508del corr 20
COC(=O)Cn1c(CN2CCN(c3ccccc3F)CC2)nc2c1c(=O)n(C)c(=O)n2C	none
Cc1ccc(S(=O)(=O)N(C)C[C@@H]2Oc3ccc(NC(=O)CCCCCC(=O)Nc4ccccc4N)cc3CC(=O)N([C@H](C)CO)C[C@H]2C)cc1	none (no result: MC4R antagonist, SMARCA2 activ, MC4R barr agon)
C/C=C/c1cnc2c(c1)C(=O)N([C@H](C)CO)C[C@H](C)[C@H](CN(C)Cc1cncnc1)O2	none (no result: MC4R antagonist, SMARCA2 activ, MC4R barr agon)
Cc1ccccc1NC(=O)CN1C(=O)NC2(CCCCC2)C1=O	none (no result: F508del corr)
CCOC(=O)c1[nH]c2ccc(OC)cc2c1NC(=O)c1ccc2c(c1)OCO2	none (no result: F508del corr)
COC(=O)c1ccc(C2C(Oc3ccccc3)C(=O)N2CCc2ccc(OC)c(OC)c2)cc1 (configuration not stated)	MC4R barr agon 8.9 (no result: F508del corr)
Cc1ccc(SCC(=O)Nc2nccs2)cc1	SMARCA2 activ 7.8
COc1ccccc1OCc1ccc(C(=O)N2N=C(C(F)F)CC2(O)C(F)F)o1 (configuration not stated)	none (no result: F508del corr)
CCC(=O)N1C[C@@H](C)[C@@H](OC)CN(C)C(=O)c2cc(NC(=O)Nc3cccc(F)c3)ccc2OC[C@@H]1C	none (no result: MC4R antagonist, SMARCA2 activ, MC4R barr agon)
Cc1ccc(-c2nn(-c3ccccc3)cc2CO)cc1	none
O=C(Nc1cccc(-c2cnc3ccccc3n2)c1)c1cccc(NC(=O)c2ccco2)c1	MC4R barr agon 35 (no result: F508del corr)
CCOC(=O)c1sc(NC(=O)c2c(CC)noc2C)nc1C	F508del corr 14.2
Cc1ccc2nc(-c3ccc(NC(=O)COC(=O)c4ccco4)cc3)sc2c1	SMARCA2 activ 7.9 (no result: F508del corr)
C/C=C/c1ccc2c(c1)O[C@@H](CN(C)C(=O)C1CCC1)[C@H](C)CN([C@H](C)CO)S2(=O)=O	none (no result: MC4R antagonist, SMARCA2 activ, MC4R barr agon)
CCN(CC)CCn1c2c(c(SCC(=O)Nc3ccc(F)c(F)c3)nc1=O)CCC2	F508del corr 9.2
COc1ccc(S(=O)(=O)Cc2ccc(C(=O)N3CCN(c4cccc(C)c4)C(C)C3)o2)cc1 (configuration not stated)	F508del corr 9.3
COc1ccccc1C(=O)NCCC(=O)NCCOc1ccccc1	none
Cc1noc(C)c1NC(=O)N[C@@H]1CC[C@H](CCNC(=O)C2CCCCC2)O[C@H]1CO	none (no result: MC4R antagonist, SMARCA2 activ, MC4R barr agon)
CCOC(=O)N1CCN(C(=O)c2ccccc2NC(=O)c2ccc(Br)cc2)CC1	none
COc1cccc(S(=O)(=O)Nc2ccc3c(c2)C(=O)N(C)C[C@@H](OC)[C@@H](C)CN(C(=O)Cc2cccnc2)[C@@H](C)CO3)c1	none (no result: MC4R antagonist, SMARCA2 activ, MC4R barr agon)
O=C1/C(=C\c2cc(Cl)c(O)c(Cl)c2)SC(=S)N1Cc1ccccc1	F508del corr 28
COc1cc2c(cc1NC(=O)CSc1nnnn1-c1ccccc1)oc1ccccc12	MC4R barr agon 37 (no result: F508del corr)
COc1ccc(C2CC(c3cccc(Br)c3)=NN2c2ccc(S(N)(=O)=O)cc2)cc1 (configuration not stated)	F508del corr 10
CCOC(=O)Cc1cc(=O)n2[nH]c(-c3ccc(C)cc3)cc2n1	none (no result: F508del corr)
COc1cc(NC(=O)c2nccnc2N)cc(C(=O)Nc2cccc(C(F)(F)F)c2)c1	none
O=C(Nc1nc(-c2ccccn2)cs1)c1ccc(F)c(S(=O)(=O)N2CCOCC2)c1	F508del corr 22.5
CCCNC(=O)C[C@H]1CC[C@@H]2[C@H](COC[C@@H](O)CN2C(=O)Nc2cccc(Cl)c2)O1	none (no result: MC4R antagonist, SMARCA2 activ, MC4R barr agon)
COCC(=O)N1CC2(C1)CN(Cc1ccc3c(c1)OCO3)[C@H](CO)c1c2c2ccc(OC)cc2n1C	none (no result: MC4R antagonist, SMARCA2 activ, MC4R barr agon)
CC(C)NC(=O)Nc1ccc2c(c1)C(=O)N([C@@H](C)CO)C[C@@H](C)[C@H](CN(C)C(=O)CCCN(C)C)OCCCC[C@H](C)O2	none (no result: MC4R antagonist, SMARCA2 activ, MC4R barr agon)
O=C(Nc1ccc(F)cc1)N1CCCCN2[C@H](C1)[C@H](c1ccc(-c3cccc(F)c3)cc1)[C@@H]2CO	F508del corr 8.9 (no result: MC4R antagonist, SMARCA2 activ, MC4R barr agon)
Cc1ccc(-c2nn(-c3ccccc3)cc2CNCc2ccccc2)cc1	MC4R barr agon 9.5
COc1ccc(NC(=O)Nc2ccc3c(c2)CC(=O)N([C@H](C)CO)C[C@@H](C)[C@H](CN(C)S(=O)(=O)c2c(C)noc2C)O3)cc1	none (no result: MC4R antagonist, SMARCA2 activ, MC4R barr agon)
CCc1cc2cc(C(=O)Nc3ccccc3F)sc2s1	MC4R barr agon 9.0 (no result: F508del corr)
Cc1ccc(Cn2ccc(NC(=O)c3noc4c3CCc3ccccc3-4)n2)cc1	none (no result: F508del corr)
C[C@@H]1CN([C@H](C)CO)C(=O)c2cccc(NC(=O)c3cnccn3)c2O[C@H]1CN(C)S(C)(=O)=O	none (no result: MC4R antagonist, SMARCA2 activ, MC4R barr agon)
COc1ccc(-c2nn(-c3ccccc3)cc2/C=C/C(=O)O)cc1[N+](=O)[O-]	none
Cc1cc(S(=O)(=O)Nc2ccc3ccccc3c2)c(C)s1	MC4R barr agon 8.8
O=C(C[C@H]1C=C[C@@H](NS(=O)(=O)c2ccc(F)cc2)[C@@H](CO)O1)N1CCC(Cc2ccccc2)CC1	none (no result: MC4R antagonist, SMARCA2 activ, MC4R barr agon)
CN=c1scc(C)n1/N=C/c1ccc(O)cc1	none (no result: F508del corr)
CCOC(=O)c1sc(NC(=O)c2ccco2)nc1-c1ccccc1	SMARCA2 activ 7.9
CC[C@@H]1C(c2ccccc2)=NN(c2ccc(Br)cc2)[C@H]1C(=O)N1CCOC1=O	none
CC=Cc1ccc2n(c1=O)C[C@H]1[C@H](CO)[C@@H](C(=O)NCC(F)(F)F)[C@@H]2N1C(C)=O (mixture of isomers)	none (no result: MC4R antagonist, SMARCA2 activ, MC4R barr agon)

High-throughput results as filed in PubChem BioAssay.
